From ChEMBL document CHEMBL1121556, “Structure-activity relationships in a series of newly synthesized 1-amino-substituted ellipticine derivatives” (J Med Chem, 1980) come the findings set out here.

Data set [1] deals with Friend leukemia cells (Mus musculus). The data set is described as follows: In vitro concentration required for growth inhibition of murine Friend leukemia cell. The note with it: read-out: ID50 (the source's name).
Data set [2] has as its system Nucleic Acid. The data set is described as follows: Apparent association constant towards DNA at concentration of 10e-7/M. It is filed as nucleic-acid assay. The note with it: Bos taurus. In a few lines: (§1)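 Association constants for DNA binding were derived from absorption changes of calf thymus DNA at 6 × 10^-7 M, expressed as mononucleotide concentration. The buffer was 50 mM Tris-HCl, pH 7.4, with 0.1 M NaCl.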

Data set [3] has as its system Nucleic Acid. Nature of the data set: B app constant towards DNA. It counts as nucleic-acid assay. The conditions noted are these: Bos taurus. In a few lines:
as §1

Data set [4] has as its system Mus musculus. Nature of the data set: In Vivo antitumor activity on grafted tumor friend cells at the dose 5 mg/kg and decrease in intravenous 10 e 6 cells and median survival time was determined. It is filed as functional. In a few lines: (§2)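 Friend tumor cells, 10^6, injected iv into syngeneic mice. Mice randomized in groups of 16. Drug dissolved in acidified saline (equimolar acetic acid) and given as a single iv dose 3 days after inoculation. Median survival time recorded. %ILS = (treated median survival − control median survival)/control median survival × 100.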

For data set [5], the system named is Nucleic Acid. The data set is described as follows: (§3) Apparent association constant towards DNA at concentration of 10e-7/M. It counts as nucleic-acid assay. The conditions noted are these: Bos taurus. An outline of the steps: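 Apparent association constant from absorption changes of 6 × 10^-7 M calf thymus DNA (as mononucleotide concentration) in 50 mM Tris-HCl, pH 7.4, 0.1 M NaCl.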

In data set [6] the test system is Mus musculus. Nature of the data set: In vivo acute toxicity (nonlethal dose) against mice by intravenous administration. It is filed as organism-based. In a few lines: (§4)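 Mice (ICFW, C3H or B6D2 F1; 6-8 weeks; 22-24 g) in five groups of six. Drug dissolved in acidified saline (equimolar acetic acid) and given as a single ip or iv dose of 2, 5, 10, 25 or 50 mg/kg. Mortality observed over 30 days to set the lethal dose (LD100) and the highest nonlethal dose (LD0).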

Data set [7] has as its system Mus musculus. The data set is described as follows: In vivo acute toxicity (nonlethal dose) against mice by intraperitoneal administration. The conditions noted are these: ip. It is filed as organism-based. In a few lines:
as §4

The test system of data set [8] is Mus musculus. Nature of the data set: In vivo acute toxicity (lethal dose) against mice by intravenous administration. It is filed as organism-based. In a few lines: as §4
Data set [9] concerns Mus musculus. Nature of the data set: In vivo evaluation of antitumor activity on L1210 leukemia cells at the dose 15 mg/kg administered intraperitoneally 1 day after 10 e5 L1210 leukemia cells and increase in life span;(P<0.001). It counts as functional. The conditions noted are these: L1210, ip, 24 h, route intraperitoneal.
For data set [10], the system named is Mus musculus. The data set is described as follows: In vivo acute toxicity (lethal dose) against mice by intraperitoneal administration. It is filed as organism-based. The conditions noted are these: ip. An outline of the steps: as §4
In data set [11] the test system is Mus musculus. Nature of the data set: In Vivo evaluation for the antitumor activity on grafted tumor friend cells at the dose 20 mg/kg and Increase in the life span was determined. It counts as functional. In a few lines: as §2
In data set [12] the test system is Mus musculus. Nature of the data set: In vivo evaluation of antitumor activity on L1210 leukemia cells at the dose 5 mg/kg administered intraperitoneally 1 day after 10 e5 L1210 leukemia cells and Mean survival time. The conditions noted are these: route intraperitoneal.
In data set [13] the test system is Mus musculus. The data set is described as follows: In vivo antitumor activity on L1210 leukemia cells at the dose 15 mg/kg administered intraperitoneally 1 day after 10 e5 L1210 leukemia cells and range of deaths. It is filed as functional. The conditions noted are these: route intraperitoneal.
For data set [14], the system named is Mus musculus. Nature of the data set: In vivo evaluation of antitumor activity on L1210 leukemia cells at the dose 5 mg/kg administered intraperitoneally 1 day after 10 e5 L1210 leukemia cells and increase in life span;. It is filed as functional. The conditions noted are these: L1210, ip, 24 h, route intraperitoneal.
Data set [15] deals with Mus musculus. Nature of the data set: In Vivo evaluation for the antitumor activity on grafted tumor friend cells at the dose 5 mg/kg and Increase in the life span. It is filed as functional. An outline of the steps:
as §2

Data set [16] has as its system Mus musculus. The data set is described as follows: In Vivo antitumor activity on grafted tumor friend cells at the dose 5 mg/kg and decrease in intravenous 10 e 6 cells and median survival time. It counts as functional. In a few lines: as §2
In data set [17] the test system is Nucleic Acid. The data set is described as §3. It counts as nucleic-acid assay. The conditions noted are these: Bos taurus. In a few lines:
as §1
The source holds these as a separate data set.

Data set [18] concerns Mus musculus. The data set is described as follows: In vivo evaluation of antitumor activity on L1210 leukemia cells at the dose 5 mg/kg administered intraperitoneally 1 day after 10 e5 L1210 leukemia cells and Mean survival time. It counts as functional. The note with it: route intraperitoneal.
Data set [19] has as its system Mus musculus. Nature of the data set: In vivo antitumor activity on L1210 leukemia cells at the dose 5 mg/kg administered intraperitoneally 1 day after 10 e5 L1210 leukemia cells and range of deaths. It is filed as functional. The conditions noted are these: route intraperitoneal.
Data set [20] relates to Nucleic Acid. Nature of the data set: Apparent association constant towards DNA at concentration of 1E-7/M. It is filed as nucleic-acid assay. The note with it: Bos taurus. In a few lines:
as §1

The subject of data set [21] is Mus musculus. Nature of the data set: In vivo evaluation for the antitumor activity on L1210 leukemia cells at the dose 15 mg/kg administered intraperitoneally. It is filed as functional. The note with it: route intraperitoneal.
The subject of data set [22] is Mus musculus. Nature of the data set: In vivo evaluation for the antitumor activity on L1210 leukemia cells at the dose 15 mg/kg administered intraperitoneally 1 day after 10 e5 L1210 leukemia cells and increase in life span;(P<0.01). The conditions noted are these: L1210, ip, 24 h, route intraperitoneal. It is filed as functional.
The subject of data set [23] is Nucleic Acid. The data set is described as follows: Apparent association constant towards DNA at concentration of […]. It counts as nucleic-acid assay. The conditions noted are these: Bos taurus. An outline of the steps: as §1
Data set [24] relates to Mus musculus. The data set is described as follows: In vivo evaluation of antitumor activity on L1210 leukemia cells at the dose 15 mg/kg administered intraperitoneally 1 day after 10 e5 L1210 leukemia cells and increase in life span. It is filed as functional. The note with it: L1210, ip, 24 h, route intraperitoneal.
Data set [25] has as its system Mus musculus. Nature of the data set: In vivo evaluation of antitumor activity on L1210 leukemia cells at the dose 15 mg/kg administered intraperitoneally 1 day after 10 e5 L1210 leukemia cells and Mean survival time. It counts as functional. The conditions noted are these: route intraperitoneal.
Data set [26] concerns Nucleic Acid. The data set is described as follows: Apparent association constant towards DNA at concentration of 10 E-7/M. It counts as nucleic-acid assay. The conditions noted are these: Bos taurus. In a few lines:
as §1

The test system of data set [27] is Mus musculus. The data set is described as follows: In vivo antitumor activity on L1210 leukemia cells at the dose 2.5 mg/kg administered intraperitoneally 1 day after 10 e5 L1210 leukemia cells and range of deaths. It is filed as functional. The conditions noted are these: route intraperitoneal.
Data set [28] relates to Mus musculus. The data set is described as follows: In vivo evaluation of antitumor activity on L1210 leukemia cells at the dose 2.5 mg/kg administered intraperitoneally 1 day after 10 e5 L1210 leukemia cells and increase in life span. It counts as functional. The note with it: L1210, ip, 24 h, route intraperitoneal.
Data set [29] concerns Mus musculus. Nature of the data set: In vivo leukemia cells at the dose 2.5 mg/kg administered intraperitoneally 1 day after 10 e5 L1210 leukemia cells and Mean survival time. The note with it: route intraperitoneal. It is filed as functional.

Take `COc1ccc2[nH]c3c(C)c4ccnc(NCCCCN)c4cc3c2c1`: the IC50 in data set [1] was determined as 5 µM. For the same molecule, in the data set with Nucleic Acid [2], the K app was determined as 4e+07 M⁻¹. Besides, the Bapp in the data set with Nucleic Acid [3] was determined as 0.13.
Broadly, the ILS is the gain in survival time of treated over control animals, in per cent. For the molecule `CCN(CC)CCCNc1nccc2c(C)c3[nH]c4ccc(O)cc4c3cc12`, the MST with Mus musculus [4] was determined as 11 days; in the data set on Mus musculus [12], 16 days. In addition, the IC50 in [1] was 0.02 µM. For the same molecule, the K app in the data set with Nucleic Acid [5] was determined as 3.7e+07 M⁻¹. Further, the LD0 with Mus musculus [6] and in the data set on Mus musculus [7] was 5 mg/kg throughout. Also, the Bapp in the data set with Nucleic Acid [3] was 0.11. Also, the LD100 with Mus musculus [8] and in the data set with Mus musculus [10] was 15 mg/kg throughout. The molecule further yielded an ILS at 15 mg/kg with Mus musculus [9] of 49.5%. Moreover, the ILS at 20 mg/kg in the data set on Mus musculus [11] came to 29.4%. Further, in the data set on Mus musculus [13], the Range of deaths turned out to be 18 days.
On to `COc1ccc2[nH]c3c(C)c4ccnc(NCCN)c4cc3c2c1`, for which the values for the ILS at 5 mg/kg with Mus musculus [14] and in the data set with Mus musculus [15] were 8.7% and 18.8%, respectively. Besides, in data set [1], the IC50 worked out at 0.1 µM. Further, the Bapp in the data set on Nucleic Acid [3] was 0.135. For the same molecule, in the data set on Mus musculus [7], the LD0 amounted to 5 mg/kg. Moreover, the MST with Mus musculus [16] amounted to 10.1 days; with Mus musculus [18], 13.8 days. The LD100 in the data set with Mus musculus [10] was 10 mg/kg. The K app in the data set on Nucleic Acid [17] was 3.3e+07 M⁻¹. For the same molecule, the Range of deaths in the data set on Mus musculus [19] was 20 days.
With `CCN(CC)CCCNc1nccc2c(C)c3[nH]c4ccc(OCc5ccccc5)cc4c3cc12`, the IC50 in data set [1] was found to be 2 µM.
As to `CCN(CC)CCCNc1nccc2c(C)c3[nH]c4ccc(OC)cc4c3cc12`, the IC50 in data set [1] was 5 µM. In addition, in the data set with Nucleic Acid [20], the K app was 3.15e+07 M⁻¹. The Bapp with Nucleic Acid [3] amounted to 0.1. In addition, the LD0 in the data set on Mus musculus [7] was 15 mg/kg. The LD100 in the data set with Mus musculus [10] came to 30 mg/kg. For the same molecule, the MST in the data set with Mus musculus [21] was found to be 14.3 days. This molecule also showed a Range of deaths in the data set on Mus musculus [13] of 19 days. The molecule further came in with an ILS at 15 mg/kg in the data set on Mus musculus [22] of 24.6%.
For `COc1ccc2[nH]c3c(C)c4ccnc(NCCCN(C)C)c4cc3c2c1`, in [1], the IC50 was 1 µM. Further, the K app with Nucleic Acid [23] came out at 3.15e+07 M⁻¹. The molecule also yielded a Bapp in the data set with Nucleic Acid [3] of 0.09.
On to `COc1ccc2[nH]c3c(C)c4ccnc(NCCCN5CCN(CCCN)CC5)c4cc3c2c1`, for which the IC50 in data set [1] stood at 0.2 µM. Besides, the LD0 in the data set on Mus musculus [6] is below 1 mg/kg; in the data set with Mus musculus [7] it was 25 mg/kg. Also, the LD100 with Mus musculus [8] is 2.5 mg/kg; in the data set with Mus musculus [10] it was 50 mg/kg.
As for `Cc1c2ccnc(NCCCN)c2cc2c1[nH]c1ccc(OCc3ccccc3)cc12`, in data set [1], the IC50 was 0.3 µM.
Consider `CCN(CC)CCCC(C)Nc1nccc2c(C)c3[nH]c4ccc(OC)cc4c3cc12` (configuration not stated), for which, in [1], the IC50 was 0.5 µM. The LD0 with Mus musculus [7] was 1.5 mg/kg. For the same molecule, the increase in life span (ILS) at 15 mg/kg in the data set with Mus musculus [24] amounted to 8.7%. The same molecule yielded an MST in the data set with Mus musculus [25] of 12.5 days. This molecule also gave an LD100 with Mus musculus [10] of 30 mg/kg. For the same molecule, the Range of deaths in the data set with Mus musculus [13] was determined as 14 days.
As for `COc1ccc2[nH]c3c(C)c4ccnc(NCCCn5ccnc5)c4cc3c2c1`, the IC50 in data set [1] was 0.5 µM.
Take `COc1ccc2[nH]c3c(C)c4ccnc(NCCN(C)C)c4cc3c2c1`: the IC50 in [1] worked out at 0.8 µM. The molecule also had a Bapp with Nucleic Acid [3] of 0.11. Besides, in the data set on Nucleic Acid [17], the K app was found to be 2.8e+07 M⁻¹.
Consider `COc1ccc2[nH]c3c(C)c4ccnc(NCCCN)c4cc3c2c1`, for which, in [1], the IC50 came to 0.2 µM. For the same molecule, in the data set with Nucleic Acid [3], the Bapp came to 0.07. Besides, the K app in the data set with Nucleic Acid [26] stood at 3.05e+07 M⁻¹.
Consider `Cc1c2ccnc(NCCN(C)C)c2cc2c1[nH]c1ccc(O)cc12`, for which the IC50 in [1] turned out to be 0.03 µM. The molecule further displayed a Range of deaths with Mus musculus [27] of 20 days. Also, the ILS at 2.5 mg/kg with Mus musculus [28] was 26%. For the same molecule, in the data set with Mus musculus [7], the LD0 came out at 2.5 mg/kg. Further, in the data set with Mus musculus [10], the LD100 came out at 5 mg/kg. Besides, the MST in the data set on Mus musculus [29] came out at 16 days.
